Measured values published in the RNAGym collection of RNA variant scans (doi:10.1126/science.aae0568).
Variants at the floor of the assay were thinned out.

B1: tRNA (parent)
chain: GUUCCGUUGGCGUAAUGGUAACGCGUCUCCCUCCUAAGGAGAAGACUGCGGGUUCGAGUCCCGUACGGAACG

Variants of: B1
Experiment: yeast fitness relative to wild type (ratio to wild type); higher = fitter; tRNA-Arg(CCU), competitive growth, 37 C, YPD
Method in brief: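 Changes in genotype frequencies gave Darwinian fitness relative to wild type. Frequencies were read by 100-nucleotide paired-end sequencing of gene amplicons before and after pooled Saccharomyces cerevisiae strains, carrying tRNA-Arg(CCU) gene variants at the native locus, were competed in YPD at 37°C for 24 hours in six replicates. A genotype was kept only with ≥ 100 starting reads, and estimates < 0.5 were set to 0.5.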

Variant	yeast fitness
U7A C31A	0.634
G6U G68C	0.794
U7A A21U A45C	≤ 0.5
G6C U35C	0.866
G6C G39C	0.7
U7A G9C	0.674
U7A C33A A45C G68A	≤ 0.5
G6C G38C C46A	0.54
G6C U8C C34G A45G A65U	≤ 0.5
G6C U47A C60G	≤ 0.5
G6C U8C C11U U19C A20U A42C A65C A69U	≤ 0.5
U7A G12A C30U	≤ 0.5
U7A G23C C66U	≤ 0.5
U7A A20C G58A G63A	≤ 0.5
U7A C34U A65G C66G	≤ 0.5
G6C U7C G48A	0.614
U7A G25C C27G C31U A45U C62U U64C	≤ 0.5
U7A A45C	0.737
G6C U19C C22A U35C A69U	≤ 0.5
G6C U13G G18A C55A	0.514
G6C U16A G18C C22G C49U	≤ 0.5
U7A A15G G23A	0.638
U7A A36C G51C	≤ 0.5
U7A G38A G52C A57C	≤ 0.5

Variant	yeast fitness
G6C U7A C34U C61U	0.658
G6C U13C C46A	0.627
U7A G9C A40C U47C	≤ 0.5
U7A G44C C66U	≤ 0.5
U7A G17A C24U C34A A40G C61U A69U	≤ 0.5
U7A U8A G10C C27G C34G A42G C55U	≤ 0.5
U7A A21G C30G A36G C46G U54C A57U	≤ 0.5
U7A A21G C61G C66G	≤ 0.5
U7A C62A A69G A70G	≤ 0.5
U7A C29U C61U G68C	0.582
U7A C29U C31A	≤ 0.5
U7A C46G A70U	0.642
U7A G18A	0.689
U7A G44C C61A C62U C66U	≤ 0.5
U7A C49A A69C	≤ 0.5
G6C U16G G39C	≤ 0.5
U7A G44C	0.718
U7A G44A	0.755
U7A C30U C33U C46U G68U	≤ 0.5
U7A A36C A57C	≤ 0.5
G6C U8A A45U U53C G67A A69C	0.775
U7A A42G	0.655
G6C U8C A42G C46U C55G A65U	≤ 0.5
U7A C24U C46A	0.567

Variant	yeast fitness
U7A A20G C46G G63C G67C A69U	≤ 0.5
U7A A36U U64C	≤ 0.5
U7A A20C A69C	0.609
U7A G9C G17C	0.55
G6C U16A G18C C22G	0.615
U7A C24U C33A	≤ 0.5
U7A U13G C55G	≤ 0.5
U7A A40U A45G C46U	≤ 0.5
U7A C29U C31A A65C	0.655
U7A C55G G58C	≤ 0.5
G6C U47A	0.818
U7A G17A U59A	≤ 0.5
U7A G41A	0.634
U7A C29A G58A C61G A70U	0.665
G6C G38C C46A G67U	≤ 0.5
U7A C31U C34G	≤ 0.5
G6C G44C A65G A70C	≤ 0.5
U7A U8G A36U A43U	≤ 0.5
G6C U7A C46U	0.577
U7A G10A C30A A43C C66U	0.553
U7A A14U A20C U28C C46U G58A	≤ 0.5
U7A U8C G17A C27G C29U U32C A43C G52A	≤ 0.5
U7A A20C A21G G23A G56A	≤ 0.5
U7A C49U A65C	0.711

Variant	yeast fitness
U7A A20G C31U A57G A70C	≤ 0.5
U7A C11U U16A G25A	≤ 0.5
U7A C34U C49A	≤ 0.5
U7A U8G C22U C30U A42G C61A	≤ 0.5
U7A G9A U13A G48A U54G C61A	≤ 0.5
U7A A20G C34A G44A C46U A70C	≤ 0.5
G6C U13C C24A C27G A36U	≤ 0.5
U7A G9C A40C C62A	≤ 0.5
G6C G63C A69G	≤ 0.5
U7A C34A G56C A65G	≤ 0.5
U7A G41A C61A	≤ 0.5
U7A C29G G50A U64C	≤ 0.5
U7A A65U	0.996
U7A G9A U13A	0.6
U7A G12C C27G C31A C46A C62G	≤ 0.5
G6C U7G G17C U53A	≤ 0.5
G6C U13A C34A	≤ 0.5
U7A A20C A21G G23A A70U	≤ 0.5
U7A G10A A20C C29A	0.543
U7A G9C G17C G48A A69C	≤ 0.5
U7A C27U C29U G63A	0.598
U7A A20G C29A	0.544
U7A G10U	0.614
U7A G10C	0.617

Variant	yeast fitness
G6C U8C C60A C62U	≤ 0.5
U7A A14C G25A C30G C49U	0.557
U7A C27G C34G U54A	≤ 0.5
U7A A43U	0.622
G6C U53A C60A	≤ 0.5
G6C G39C C55G	≤ 0.5
U7A A21C C31G	≤ 0.5
U7A G9C G17C G48A G68C	≤ 0.5
G6C U8A G58C C61A	≤ 0.5
G6C U8C C27U G48A A57G	≤ 0.5
G6C G50C A69U	0.554
G6C U32A	0.756
G6C U8A G51A A65U G67A	≤ 0.5
U7A G50C A57C C61U	≤ 0.5
U7A U8C G9A C33U	≤ 0.5
U7A G9C C30U C34G G68C	0.56
U7A C30U C46U C55G	≤ 0.5
U7A G38A A42U G51A U53G C60G	≤ 0.5
G6U G18C C49G	≤ 0.5
U7A A70C	0.817
U7A G51A G52A	0.536
U7A C34G G39A	≤ 0.5
U7A C11G A36U C49U	≤ 0.5
G6C U8C G25A	0.581

Variant	yeast fitness
U7A C27A G50C	≤ 0.5
G6C U28A C33G	≤ 0.5
U7A A42G G68C	≤ 0.5
G6C U16G C46A	0.599
U7A C27G C34U	≤ 0.5
G6C G50A A70U	0.633
U7A C27U U28C	≤ 0.5
U7A C30A G51A	≤ 0.5
G6U	0.918
G6C G41A A43G C60U A70C	≤ 0.5
G6C U53C A65G	≤ 0.5
U7A C22U U28A C29G C33A A42U A70U	≤ 0.5
U7A C27U C29U	≤ 0.5
U7A C11G C60A	≤ 0.5
U7A C46G C61U	0.601
U7A C34A G56C	0.541
U7A G10A A20C C29A C55G G63C	≤ 0.5
U7A A15C C27A C61G	≤ 0.5
G6C U16G A20C G25A A43U G50A C55U	≤ 0.5
U7A G9A C24A	≤ 0.5
U7A G25C C27G C31U A45U U64C	≤ 0.5
U7A C33A A45C	0.54
U7A A57U	0.572
U7A G12C C34U C66G	≤ 0.5

Variant	yeast fitness
G6C U7G G17C G67A	≤ 0.5
G6C U16C A42U G52U	0.634
U7A A36C G56A	≤ 0.5
U7A G9C A15G G23A U53A	0.505
U7A A20G C29U A57C	≤ 0.5
G6U G44C	0.755
U7A C11U C30U U59A A69C	≤ 0.5
U7A U13A A21U A45U	0.649
G6C U64A	0.853
G6C U19C U32A A42C	≤ 0.5
G6C U8C A42G	0.575
G6U U35G A69U	1.03
U7A C22G C30U A37G	≤ 0.5
G6C U16A G18C C22G G52C G68A	≤ 0.5
U7A A15C C27A U47C G58C	≤ 0.5
U7A G10A A15U	0.568
U7A C24G C55G	≤ 0.5
U7A A36U C60A U64C	≤ 0.5
U7A C34G A70U	≤ 0.5
U7A C31U A40U G67C	≤ 0.5
U7A G23C A45G C60G	≤ 0.5
G6C U13A U54A A57C	≤ 0.5
U7A C30U G39A A40G G67A	≤ 0.5
